According to ChEMBL document CHEMBL4513216, “Probing the Open Global Health Chemical Diversity Library for Multistage-Active Starting Points for Next-Generation Antimalarials” (ACS Infect Dis, 2020):

Assay: Toxicity liver stage against HepG2, at 10uM
Format: cell-based
Parameters: test concentration 10 uM, cell line HepG2-A16-CD81EGFP
Conditions: human, HepG2-A16-CD81EGFP cells; read-out: INHIBITION
In short: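 Uninfected HepG2-A16-CD81EGFP cells, 3 × 10^3 per well, 1536-well, plated on prespotted compound at 10 μM final, parasite-free screening media added to match infected plates; puromycin 10 μM positive, DMSO 0.5% negative; run in parallel with 48 h PbLuc assay at 37 °C, 5% CO2; viability by CellTiter-Glo luminescence, normalized to controls.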

SMILES | cytotoxicity at 10 µM [%]
COC(=O)c1ccc2c(-c3ccnc(N[C@@H](C)CO)n3)c[nH]c2c1 | -5.94
COc1ccc(CN2C[C@@H]3OCCN(CCN4CCCC4)[C@@H]3C2)cc1 | -82.4
Cn1cnc(S(=O)(=O)NCC(C)(O)c2ccc3c(c2)OCO3)c1 (stereo not given) | -4.44
CCN1CCCC(O)(CN(C)Cc2ccc(C)o2)C1 (stereo not given) | -3.65
CCc1nc(CN2CCCC(N(C)Cc3cnn(C)c3)C2)no1 (stereo not given) | -14.5
Cc1nc(CN2CCC3(CCCO3)CC2)c2ccccn12 | 2.07
Cc1cc(C)c(CNC(=O)NCCNc2ccccn2)c(=O)[nH]1 | -37
CN(C)[C@@H]1CCN(c2ncc(F)cn2)[C@H]1Cc1ccccc1 | -1.65
O=C(c1cc(Cl)c[nH]1)N(CCCO)Cc1cccnc1 | 7.48
CCc1ccc(C(=O)N2CCN(CCS(C)(=O)=O)CC2)o1 | -8.03
Cc1ccc(NC(=O)C2CCc3ccccc3N2)cc1 (stereo not given) | -5.57
Cc1noc(C)c1CCC(=O)N1CCCN(Cc2cscn2)CC1 | -4.51
O=C(Cc1c[nH]c2ccccc12)N1CCC(Nc2cccnn2)CC1 | -5.08
COc1cccc(CN(C)Cc2nc3c(cnn3C)c(=O)[nH]2)c1OC | -4.28
O=C(O)c1ccc2ccc(N3CCN(CC4CC4)CC3)n2c1 | 7.25
Cc1nc(N2CCOCC2)nc2c1CCN(C(=O)C1CCCCC1)CC2 | -0.152
O=C1CCCCN1c1cccc(CNC2CCCC2)c1 | 6.86
O=C(NC1CCCC1)N1C[C@H]2CN(c3ccccn3)C[C@@]2(C(=O)O)C1 | 6.12
O=C(Nc1ccccc1)N1C2CCC(O)(CC2)C1CO (stereo not given) | -5.2
COc1cccc(N2CCN(C(=O)C(C)Oc3ccccc3)CC2=O)c1 (stereo not given) | -4.73
O=C1CCCN1CCN1CCCCC1Cn1cccn1 (stereo not given) | 12.9
COC(=O)c1sccc1S(=O)(=O)N1CCC(Oc2cnccn2)CC1 | 9.32

SMILES | cytotoxicity at 10 µM [%]
COc1ccc(OC)c(C(O)CN2CC(n3cccn3)C2)c1 (stereo not given) | -8.42
O=C(CCn1ccc2cc(Br)ccc21)/N=c1\[nH]nc(C2CCCO2)s1 (stereo not given) | -2.31
CCCc1nnc(NC2CCN(C3CCCC3)CC2)o1 | -2.66
CC(C)N(CC(=O)Nc1ccc(Br)cc1Cl)Cc1cccnc1 | 17.2
Cc1cc(NC(=O)CN2CCCC2c2noc(C(C)C)n2)on1 (stereo not given) | -6.31
Cc1nccn1-c1nccnc1C1CCCN(C2CCCC2)C1 (stereo not given) | -0.55
CCCSCC(=O)NCc1cccc(CN(C)CC)c1 | -0.823
O=C(c1ccc2nccn2c1)N(CCO)Cc1ccccc1F | 5.27
Cc1ccc(CN2CCC3(CC2)CCN(C(=O)c2cccn2C)C3)cc1 | -2.6
O=C(O)CCc1nc2nccc(-c3ccc(F)cc3)n2n1 | -9.24
CCOCC(O)CN1CCN(C(=O)Cc2cccc(Cl)c2)CC1 (stereo not given) | -7.69
CC1CCN(C(=O)c2cn(-c3cc(N4CCOCC4)ncn3)cn2)CC1 | 1.75
Cc1csc(Nc2cc(C3CN(C(C)C)C3)nc(C)n2)n1 | -7.56
CCN1CC2(CCC1=O)CCN(CCc1nccn1C)CC2 | 4.65
Cc1cc(C)n(Cc2ccc(-c3noc(C(=O)NC[C@@H](C)O)n3)cc2)n1 | -9.62
Cc1cc(NC2CCN(c3ccc(F)cc3)CC2)n2nc(C)cc2n1 | -0.527
CCC(C)(NC(=O)CCN1CCOC1=O)C(=O)OC (stereo not given) | -16
Cc1oncc1C(=O)N1CC[C@H]2[C@H](C[C@@H](CN(C)C)N2CC2CC2)C1 | 2.84
Fc1cccc(CN2CCN(Cc3cscn3)CC2)c1 | -0.612
O=C(NCCSCc1ccc(Br)s1)C1CCCN(C(=O)c2cccs2)C1 (stereo not given) | -1.79
Cn1cc(N2CCN(c3ccc(C#N)cc3Br)CC2=O)cn1 | -5.48
CC(C)(C)c1nc(NS(=O)(=O)c2ccc(F)cc2)no1 | 4.71

SMILES | cytotoxicity at 10 µM [%]
Cc1cnc(CN(C)C2CCN(Cc3nnc(C4CC4)o3)C2)o1 (stereo not given) | 5.25
CC1=N[C@@]2(CC[C@@H]3CNC[C@@H]32)C(=O)N1CC(C)C | 2.98
CN1[C@H](CN2CCCC2)C[C@@H]2CN(C(=O)Cc3cccs3)CC[C@@H]21 | 4.99
Cc1cccc(CN2CC[C@H]3O[C@H](C(=O)Nc4cnccn4)CC[C@H]32)n1 | -144
CN(CC(=O)N(C)C1CCCCC1)C1CCc2ccccc21 (stereo not given) | -7.44
Cc1nn(C)c(C)c1C1SCC(=O)Nc2c1c(O)nn2C(C)C (stereo not given) | -6.82
COc1cnc(N2CCC(c3ncc[nH]3)CC2)nc1 | 0.852
CN(C(=O)c1ccc(S(=O)(=O)NC(C)(C)C)cc1)C1(C#N)CCC1 | 3.07
O=C(CCNc1ncccn1)N1CCCN(c2nccs2)CC1 | -14.3
Cc1c(-c2nnc(SCC(=O)O)n2C(C)c2ccccc2)cnn1C (stereo not given) | -5.43
COCC(=O)NC1CCCN(c2ccc(C)cc2)C1=O (stereo not given) | -0.82
CCc1cnc(CNC(=O)NC2CC(C)(C)OC2(C)C)s1 (stereo not given) | 10.3
CCc1ccc(NC(=O)CCN2CC(n3nc(C)cc3C)C2)cc1 | -8.03
Cc1cnn(CC2CN(CC(=O)NCc3ccco3)CCO2)c1 (stereo not given) | -1.43
Cc1cnn(CC2CCCN2C(=O)Cc2cccs2)c1 (stereo not given) | -0.704
CC(C)N1CCCC2(CCN(c3nccc(C(F)(F)F)n3)C2)C1=O (stereo not given) | 11.4
CS(=O)(=O)N1CCC(Nc2ccnc3ccc(Cl)cc23)CC1 | 54.3
O=C(CN1CCN(CCO)CC1)NCc1ccc(Cl)s1 | 9.3
O=C(N[C@@H]1CCN(c2nc3ccccc3o2)C[C@H]1O)c1cnccn1 | 3.52
Cc1cn2nc(N3CCCC3C(=O)N3CCN(C)CC3)sc2n1 (stereo not given) | -12.6
O=C(NCc1ccc2c(c1)CCCO2)c1ccc(C2CCNC2)cc1 (stereo not given) | -11.5
CC(C)CN1CCN(C(=O)Nc2cc(C(F)(F)F)c[nH]c2=O)CC1 | -3.43

SMILES | cytotoxicity at 10 µM [%]
CC(=O)NCCC(=O)NCC1(c2c(F)cccc2F)CCCC1 | -2.75
COCc1noc(CCNc2ncnc3c2CCNCC3)n1 | -5.59
CCN1CCCCC1C(=O)N1CCC(OC2CCCC2)CC1 (stereo not given) | -20.6
COc1ccc(OC)c(NC(=O)CSc2ccc3nncn3n2)c1 | -14.2
COc1ccc(C(C)Nc2cnn(C)c(=O)c2Cl)cc1OC (stereo not given) | 18.7
Cc1ccc2cc(C(=O)N3CCC(Nc4cccnn4)CC3)[nH]c2c1 | -21
O=C(Cc1ccc2c(c1)OCO2)N1CCN(c2ccccc2Cl)C(=O)C1 | -0.874
O[C@@H]1C[C@H]2CN(Cc3ccsc3)[C@@H](Cc3ccccc3)CN2C1 | -2.13
CCCN(CC(F)F)C(=O)CCc1c(C)nc2cc(O)nn2c1C | -147
Cc1csc(N2CCCN(C(=O)c3ccoc3C)CC2)n1 | -8.45
Cc1nc(CN2CCN(C(=O)c3c(C)noc3C)CC2)cs1 | -23.2
CC(NC(=O)N1CCCN(CC(F)F)CC1)c1ccco1 (stereo not given) | -6.03
CCN1CCOC(CNCc2ccccc2OCc2cccnc2)C1 (stereo not given) | -13.1
CCOc1ccc(C(=O)N2CCCC(n3nc(C)nc3C)C2)cc1 (stereo not given) | -4.34
c1ccn(Cc2nnc3n2CCCN(Cc2ccoc2)C3)c1 | 0.993
Cc1ccc(C(CNC(=O)Cc2nc3ncccn3n2)N(C)C)cc1 (stereo not given) | -1.64
CCO[C@@H]1CCN(C(=O)N(C)C)[C@@H]1Cc1cnn(C)c1 | -73.4
Cc1nc(C)n(C2CCCN(C(=O)c3c[nH]c(C(C)C)n3)C2)n1 (stereo not given) | -19.9
COc1cccc(CCC2CCCN(Cc3ncc[nH]3)C2)c1 (stereo not given) | 1.13
COCC(=O)N1CCC(c2csc(NC(C)=O)n2)CC1 | -28.6
Cc1ncsc1CN1C[C@@H]2COC[C@]2(C(=O)NC(C)C)C1 | -98.6
CCOc1ccc(S(=O)(=O)NCc2cccnc2N(C)C)cc1 | 34.7

SMILES | cytotoxicity at 10 µM [%]
COc1cccc2cc(CNC(=O)N3CCOC(C)(C)C3)oc12 | -14.8
Cc1cccc(C2CCCN(C(=O)C3CCN(CC(N)=O)CC3)C2)c1 (stereo not given) | -7.18
CCCS(=O)(=O)N1C[C@@H]2CN(Cc3ccco3)CCO[C@@H]2C1 | -142
CN(C)C(=O)CN1CCCc2c(F)cc(Br)cc21 | -0.682
CCC(CNC(=O)c1nc(=O)[nH][nH]1)Oc1cccc(F)c1 (stereo not given) | -6.76
O=C(NCCc1ccn(-c2ccccc2)n1)N1CCC1 | -0.361
Cc1nc(CN2CCCC(NCc3cnc(C(C)(C)C)s3)C2)no1 (stereo not given) | 0.38
CN1CCN(c2ncc3c(=O)n(Cc4ccco4)ccc3n2)CC1 | -15.1
COCc1nc(C(=O)N2CCCC(n3nc(C)nc3C)C2)cs1 (stereo not given) | -24.1
NC(=O)CN1CCC(C(=O)NCc2ccc3c(c2)OCCCO3)CC1 | -6.42
CCOCCC(=O)N1CCCC(CO)(CC2CC2)C1 (stereo not given) | 7.58
O=C1OCCC1N1CCN(C(=O)Cc2c[nH]c3ccccc23)CC1 (stereo not given) | -7.03
CCN1CCN(c2ccc(C(=O)NC(C)c3ccncc3)cc2)CC1 (stereo not given) | -16.6
CCCc1nc(C(C)(C)NC(=O)C2CC(=O)N(CC(C)C)C2)no1 (stereo not given) | -5.31
CCc1nnsc1C(=O)NCc1c(C)nn(CCOC)c1C | -8.8
O=C(c1ccc(O)c(Cl)c1)N1C[C@@H](CN2CCCCCC2)[C@@H](CO)C1 | 1.89
CNc1cc(C2CN(C(=O)c3ccccc3)CCO2)nc(C)n1 (stereo not given) | 6.1
CC1CCN(C(=O)[C@@H]2CC[C@@H]3[C@@H](CCN3c3ncc(F)cn3)O2)CC1 | -0.359
COc1ccc2c(c1)CN(Cc1ccco1)C(=O)CCN2CC(C)(C)O | -7.08
CCc1ccc(NC(=O)C(C)N2CCN(Cc3ncc[nH]3)CC2)cc1 (stereo not given) | -7.83
O=S1(=O)COCCN1Cc1ccc(F)cc1Cl | 14.7
CN(C)C(=O)CN1CCC2(CC1)CC(=O)c1c(ccc3ccccc13)O2 | 3.28
